The results in this text go back to ChEMBL document CHEMBL1153333, “Structure-activity relationship studies of curcumin analogues” (Bioorg Med Chem Lett, 2009).

Molecules are shown by their SMILES.

Assay [1] has as its system PC-3. Nature of the assay: Antiproliferative activity against human PC3 cells after 72 hrs by MTT assay. Type of assay: functional, cell-based. As to conditions: PC-3, 72 h. For orientation: Formazan colour is commonly taken as a measure of viable cells.
Assay [2] has as its system LNCaP. Nature of the assay: Antiproliferative activity against human LNCAP cells after 72 hrs by MTT assay. Type of assay: functional, cell-based.
Assay [3] concerns MCF7. Nature of the assay: Antiproliferative activity against human MCF7 cells after 72 hrs by MTT assay. Format: functional, cell-based. As to conditions: MCF7, 72 h.
For assay [4], the system named is MDA-MB-231. Nature of the assay: Antiproliferative activity against human MDA-MB-231 cells after 72 hrs by MTT assay. Type of assay: functional, cell-based. As to conditions: MDA-MB-231, 72 h.
Assay [5] is described as follows: Antiproliferative activity against human MCF10A cells after 72 hrs by MTT assay. Type of assay: cell-based. As to conditions: MCF-10A. The essentials:
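Spontaneously immortalized, non-malignant human mammary epithelial MCF-10A cells were exposed to compounds for 72 h. Viability was read by MTT assay, and IC50 was taken from that read-out.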

Assay [6] relates to MCF-10A. Nature of the assay: Ratio of IC50 for human MCF10A cells to IC50 for human PC3 cells. The essentials:
(§1)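 Selectivity ratio is the IC50 on non-malignant MCF-10A cells divided by the IC50 on the cancer cell line.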

The test system of assay [7] is LNCaP. Nature of the assay: Ratio of IC50 for human MCF10A cells to IC50 for human LNCAP cells. An outline of the steps: as §1
For assay [8], the system named is MCF7. Nature of the assay: Ratio of IC50 for human MCF10A cells to IC50 for human MCF7 cells. An outline of the steps:
as §1

For assay [9], the system named is MDA-MB-231. Nature of the assay: Ratio of IC50 for human MCF10A cells to IC50 for human MDA-MB-231 cells. An outline of the steps: as §1

One may read the IC50 as the concentration needed to halve the response being measured. A high value points to lower potency. As for `O=C(/C=C/c1ccc(O)cc1)CC(=O)/C=C/c1ccc(O)cc1` [BISDEMETHOXYCURCUMIN], the IC50 came to 27.3 µM in [1], 19.7 µM in assay [2], 24.3 µM in [3] and 21.9 µM in assay [4].

For the compound `COc1cc(/C=C/c2cc(/C=C/c3ccc(O)c(OC)c3)[nH]n2)ccc1O` [CURCUMIN PYRAZOLE], the 50% inhibitory concentration (IC50) in assay [1] is 5.6 µM; in assay [2] it was 3.4 µM; in [3], 5.9 µM; in [4], 6.6 µM; in [5] it was above 50 µM. Besides, the “Ratio IC50” value in [6], in assay [7], in [8] and in assay [9] was “>=5” in each case.

Consider `COc1cc(/C=C/C(O)=C/C(=O)/C=C/c2ccc(OC)c(OC)c2)ccc1O` [METHYLCURCUMIN], for which the IC50 in [1] came out at 20.9 µM; in assay [2] it was 6.8 µM; in [3], 15.4 µM; in assay [4], 7.2 µM.

As for `COc1cc(/C=C/C(=O)CC(=O)/C=C/c2ccc(O)c(OC)c2)ccc1O` [CURCUMIN], the IC50 in assay [1] amounted to 19.8 µM; in assay [2], 19.6 µM; in assay [3], 21.5 µM; in assay [4], 25.6 µM; in [5] it was 30.1 µM.

On to `COc1ccc(/C=C/C(=O)/C=C(O)/C=C/c2ccc(OC)c(O)c2)cc1O`, for which the IC50 in assay [1], in assay [2], in [3] and in assay [4] was above 40 µM in each case.

For the compound `COc1cc(/C=C/C(=O)/C=C(O)/C=C/c2ccc(OS(N)(=O)=O)c(OC)c2)ccc1OS(N)(=O)=O`, the IC50 in [1] was 7.5 µM; in assay [2], 5.9 µM; in assay [3] it was 5.5 µM; in assay [4], 3.1 µM.

For the compound `COc1cc(/C=C/C(O)=C/C(=O)/C=C/c2ccc(OS(N)(=O)=O)c(OC)c2)ccc1O`, the IC50 in assay [1] was 19.3 µM; in assay [2], 20 µM; in assay [3], 15.1 µM; in assay [4] it was 14.3 µM.

As for `COc1ccc(/C=C/C(=O)/C=C/c2ccc(OC)c(O)c2)cc1O`, the IC50 was 5.9 µM in assay [1], 2.6 µM in assay [2], 2.9 µM in assay [3] and 3.1 µM in [4].

For the compound `COc1cc(/C=C/C(=O)/C=C/c2ccc(O)c(OC)c2)ccc1O`, the IC50 in assay [1] was determined as 3.9 µM; in assay [2], 2.7 µM; in assay [3], 2.4 µM; in assay [4] it was 2.8 µM.

Regarding `COc1cc(/C=C/C(=O)/C=C(O)/C=C/c2cc(OC)c(OS(N)(=O)=O)c(OC)c2)cc(OC)c1OS(N)(=O)=O`, the IC50 in [1] turned out to be 13.1 µM; in [2], 10.4 µM; in assay [3], 4.7 µM; in [4] it was 5.5 µM.

On to `O=C(/C=C/c1ccc(O)cc1)/C=C/c1ccc(O)cc1`, for which the IC50 in assay [1] was 9.5 µM; in assay [2], 5.8 µM; in assay [3], 6.9 µM; in assay [4] it was 3.9 µM.

Turning to `COc1cc(/C=C/c2cc(/C=C/c3ccc(O)c(OC)c3)n(C)n2)ccc1O`, the IC50 came to 16.2 µM in assay [1], 12.1 µM in [2], 15.8 µM in assay [3] and 20.4 µM in assay [4].

`COc1ccc(/C=C/C(=O)/C=C/c2ccc(OC)c(OC)c2)cc1OC`: the 50% inhibitory concentration (IC50) in assay [1] worked out at 2.9 µM; in [2] it was 2.2 µM; in [3], 2.5 µM; in assay [4] it was 1.6 µM.

Take `COc1cccc(/C=C/C(=O)/C=C(O)/C=C/c2cccc(OC)c2)c1`: the IC50 in assay [1] came out at 40 µM; in assay [2], 34.7 µM; in assay [3], 25.9 µM; in [4] it was 31.9 µM.

Regarding `NS(=O)(=O)Oc1ccc(/C=C/C(=O)/C=C/c2ccc(OS(N)(=O)=O)cc2)cc1`, the IC50 in assay [1] stood at 5.1 µM; in assay [2], 5.1 µM; in assay [3], 3.5 µM; in assay [4], 4.2 µM.

In the case of `COc1ccc(/C=C/C(=O)/C=C(O)/C=C/c2ccc(OC)c(OC)c2)cc1OC` [DIMETHYLCURCUMIN], the IC50 in assay [1] was 5.9 µM; in assay [2], 3.9 µM; in [3] it was 5.4 µM; in assay [4], 4.9 µM; in assay [5], 31.5 µM.

Take `COc1cc(/C=C/C(=O)/C=C/c2ccc(OS(N)(=O)=O)c(OC)c2)ccc1OS(N)(=O)=O`: the IC50 in [1] turned out to be 6.1 µM; in assay [2], 2.4 µM; in [3], 6.6 µM; in assay [4], 1.7 µM.

In the case of `COc1cc(/C=C/C(=O)/C=C/c2cc(OC)cc(OC)c2)cc(OC)c1`, the IC50 in assay [1] was 2.5 µM; in assay [2], 2.1 µM; in [3] it was 2.7 µM; in assay [4], 1.5 µM; in assay [5] it was above 50 µM. The “Ratio IC50” value in assay [6], in [7], in [8] and in assay [9] was “>=5” in each case.

As to `COc1cc(/C=C/C(=O)/C=C/c2cc(OC)c(OS(N)(=O)=O)c(OC)c2)cc(OC)c1OS(N)(=O)=O`, the IC50 came out at 2.4 µM in [1], 1.9 µM in assay [2], 1.5 µM in assay [3] and 0.6 µM in assay [4].

Regarding `COc1cc(/C=C/C(=O)/C=C/c2cc(OC)c(O)c(OC)c2)cc(OC)c1O`, the IC50 worked out at 3.6 µM in [1], 2.5 µM in assay [2], 1.7 µM in assay [3] and 2.7 µM in assay [4].

Consider `CC(=O)Oc1ccc(/C=C/C(=O)/C=C(O)/C=C/c2ccc(OC(C)=O)c(OC(C)=O)c2)cc1OC(C)=O`, for which the IC50 in [1] was 12.9 µM; in [2], 20.2 µM; in assay [3], 17.8 µM; in assay [4] it was 12.3 µM.

On to `COc1cc(OC)c(/C=C/C(=O)/C=C/c2c(OC)cc(OC)cc2OC)c(OC)c1`, for which the IC50 was 2.1 µM in assay [1]; 0.5 µM in [2]; 0.4 µM in [3]; 0.6 µM in assay [4]; above 50 µM in assay [5]. Also, the “Ratio IC50” value in [6], in assay [7], in [8] and in [9] was 25 in each case.

As to `COc1ccc(/C=C/C(=O)/C=C(O)/C=C/c2ccc(OC)c(OS(N)(=O)=O)c2)cc1OS(N)(=O)=O`, the IC50 was 7.4 µM in assay [1], 7.7 µM in assay [2], 5.5 µM in [3] and 6.5 µM in [4].

In the case of `COc1cc(OC)c(OC)cc1/C=C/C(=O)/C=C/c1cc(OC)c(OC)cc1OC`, the IC50 in [1] was 4.6 µM; in assay [2], 1.7 µM; in [3], 2.4 µM; in assay [4], 2.4 µM; in assay [5] it was above 50 µM. The “Ratio IC50” value in assay [6], in assay [7], in [8] and in assay [9] was “>=5” throughout.
